Measurements reported in ChEMBL document CHEMBL1142561, “Prenylflavonoids and phloroglucinol derivatives from hops (Humulus lupulus)” (J Nat Prod, 2005).

How the values were obtained:
[1] = Cytotoxicity against mouse RAW264.7 cells assessed as cell viability at <10 uM after 16 hrs by MTT assay; assay type: cell-based; settings: read-out: Activity
Procedure, shortened: (§1)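 RAW 264.7 cells grown in RPMI 1640 with 10% FBS, 2 mM L-glutamine, penicillin/streptomycin. Seeded at 5 × 10⁵ cells/mL in 96-well plates and co-treated with LPS (100 ng/mL), IFN-γ (100 units/mL) and samples in DMSO (0.2% final) for 16 h at 37 °C. MTT (200 μg/mL) added for a further 4 h. Formazan dissolved in DMSO, A540 read, compared with nontreated cells.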

RAW264.7 [2] = test: Inhibition of LPS/IFN-gamma-induced NO production in mouse RAW264.7 cells after 16 hrs; assay type: functional, cell-based; settings: RAW264.7, 16 h
Procedure, shortened: (§2)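 RAW 264.7 macrophages in RPMI 1640 with 10% FBS, 2 mM L-glutamine, penicillin/streptomycin, seeded at 5 × 10⁵ cells/mL. After 1 h, stimulated with LPS (100 ng/mL) plus IFN-γ (100 units/mL) and samples in DMSO (0.2% final) for 16 h at 37 °C. Supernatant nitrite measured by Griess assay at 570 nm against NaNO₂ standards. Inhibition rate taken relative to LPS/IFN-only wells.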

RAW264.7 [3] = test: Cytotoxicity against mouse RAW264.7 cells assessed as cell viability at 20 uM after 16 hrs by MTT assay; assay type: cell-based; settings: raw264.7, 16 h; procedure, shortened: as §1
RAW264.7 [4] = test: Cytotoxicity against mouse RAW264.7 cells after 16 hrs by MTT assay; assay type: cell-based; settings: raw264.7, 16 h; procedure, shortened: as §1
RAW264.7 [5] = test: Inhibition of LPS/IFN-gamma-induced NO production in mouse RAW264.7 cells at non cytotoxic concentration after 16 hrs; assay type: functional; procedure, shortened: as §2
[6] = Cytotoxicity against mouse RAW264.7 cells assessed as cell viability at 2 uM after 16 hrs by MTT assay; assay type: cell-based; settings: read-out: Activity; procedure, shortened: as §1
[7] = Cytotoxicity against mouse RAW264.7 cells assessed as cell viability at 200 uM after 16 hrs by MTT assay; assay type: cell-based; settings: read-out: Activity; procedure, shortened: as §1

Structure (SMILES) | viability at 16 h [1] [%] | IC50 (RAW264.7 [2]) [µM] | Activity (RAW264.7 [3]) | Activity (RAW264.7 [4]) | inhibition (INH) (RAW264.7 [5]) [%] | viability at 16 h, 2 µM [6] [%] | viability at 16 h, 200 µM [7] [%]
C=C(C)C(O)Cc1c(O)cc(OC)c(C(=O)/C=C/c2ccc(O)cc2)c1O (centres undefined) [XANTHOHUMOL D] | > 95 | 9.4 | – | – | – | – | –
COc1cc(O)c(CC=C(C)C)c(O)c1C(=O)CCc1ccc(O)cc1 [DIHYDROXANTHOHUMOL] | > 95 | 23 | Non-toxic | – | – | – | –
CC(C)=CCC1=C2OC(C)(C)C=CC2(CC=C(C)C)C(=O)C(C(=O)CC(C)C)=C1O (centres undefined) [LUPULONE A] | – | 20 | – | Toxic | <40 | – | –
CC(C)=CCC1=C2OC(C(C)(C)O)CC2(CC=C(C)C)C(=O)C(C(=O)C(C)C)=C1O (centres undefined) [LUPULONE E] | – | 15 | – | Toxic | <40 | < 95 | –
COc1cc(O)c(CC(O)C(C)(C)OC)c(O)c1C(=O)/C=C/c1ccc(O)cc1 (racemic) | > 95 | 6.5 | – | – | – | – | –
CC(C)=CCC1=C2OC(C)(C)C=CC2(CC=C(C)C)C(=O)C(C(=O)C(C)C)=C1O (centres undefined) [LUPULONE B] | – | 14 | – | Toxic | <40 | – | –
COc1cc(O)c(CC=C(C)C)c(O)c1C(=O)/C=C/c1ccc(O)cc1 [XANTHOHUMOL] | > 95 | 8.3 | – | – | – | – | –
CC(C)=CCC1(CC=C(C)C)C(=O)C(O)=C(O)C1=O [HULUPINIC ACID] | – | > 100 | – | – | – | – | > 95
CC(C)=CCC1=C(O)C(C(=O)CC(C)C)=C(O)C(CC=C(C)C)(CC=C(C)C)C1=O [LUPULONE] | – | 17 | – | Toxic | <40 | – | –
CC(C)=CCC1(CC=C(C)C)C(=O)C2=C(OC(C(C)(C)O)C2)C(C(=O)CC(C)C)=C1O (centres undefined) [LUPULONE C] | – | 63 | – | Toxic | <40 | – | –
COc1cc2c(c(O)c1C(=O)/C=C/c1ccc(O)cc1)CC(O)C(C)(C)O2 (centres undefined) [XANTHOHUMOL B] | > 95 | 5.6 | – | – | – | – | –
CC(C)C(=O)c1c(O)ccc2c1OC(C(C)(C)O)C2 (centres undefined) [LUPULONE F] | – | > 100 | – | – | – | – | –
CC(C)=CCC1=C2OC(C(C)(C)O)CC2(CC=C(C)C)C(=O)C(C(=O)CC(C)C)=C1O (centres undefined) [LUPULONE D] | – | 11 | – | Toxic | <40 | < 95 | –
